Data on 18 compounds can be found in ChEMBL document CHEMBL3259769, “Symmetric adamantyl-diureas as soluble epoxide hydrolase inhibitors” (Bioorg Med Chem Lett, 2014).

A word on the IC50: it is the concentration at which inhibition is half-maximal. What is called solubility is how much of the substance goes into solution per volume. Low values mean little dissolved substance, high ones much dissolved substance. Usually Ki stands for the dissociation constant of the complex between target and ligand, obtained from inhibition or displacement.

Converted amounts (≈) assume the structure as drawn.

The target in series [1] is T1, Bifunctional epoxide hydrolase 2 (Homo sapiens, UniProt P34913).
T1 sequence (P34913 whole entry): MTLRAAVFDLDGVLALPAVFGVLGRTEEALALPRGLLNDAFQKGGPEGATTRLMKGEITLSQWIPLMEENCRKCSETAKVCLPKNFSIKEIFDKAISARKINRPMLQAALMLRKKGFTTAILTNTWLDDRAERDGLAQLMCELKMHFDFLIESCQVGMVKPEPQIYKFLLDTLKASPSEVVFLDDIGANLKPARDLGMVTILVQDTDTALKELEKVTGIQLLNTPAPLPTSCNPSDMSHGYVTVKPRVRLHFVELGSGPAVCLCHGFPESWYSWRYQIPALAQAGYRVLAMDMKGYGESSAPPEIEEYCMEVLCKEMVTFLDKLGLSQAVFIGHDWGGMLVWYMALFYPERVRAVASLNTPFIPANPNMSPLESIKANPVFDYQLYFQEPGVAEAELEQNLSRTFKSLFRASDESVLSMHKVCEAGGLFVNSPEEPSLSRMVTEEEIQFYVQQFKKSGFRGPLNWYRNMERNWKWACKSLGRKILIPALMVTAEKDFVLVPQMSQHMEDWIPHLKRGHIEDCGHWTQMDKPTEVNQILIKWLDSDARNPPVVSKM
The experiment in a line: Inhibition of recombinant human soluble epoxide hydrolase using CMNPC as substrate preincubated for 5 mins followed by substrate addition measured at 5 mins post substrate addition by fluorescence assay in presence of 0.1 mg/mL BSA.

Series [2] is described as follows: Solubility of the compound in sodium phosphate buffer at pH 7.4 after 24 hrs by LC/MS/MS analysis. The series is classed as physicochemical. The essentials:
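Compound suspended in 0.1 M sodium phosphate buffer, pH 7.4, containing 1% DMSO, held 24 h at 30 °C, then 1 h at rt. Centrifuged 10,000 rpm for 10 min; supernatant diluted 5-fold in methanol, 15 min at rt to precipitate salt, then re-centrifuged. Supernatant stored at -20 °C until LC/MS-MS quantitation.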

The nature of series [3]: Metabolic stability in human liver microsomes assessed as compound remaining at 1 uM preincubated for 5 mins followed by NADPH addition measured after 30 mins by LC/MS/MS analysis. It is filed as ADME. The following applies: read-out: Stability. An outline of the steps:
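Human liver microsomes (1 mg/mL final) in 0.1 M potassium phosphate, pH 7.4, 3 mM MgCl2, 1 mM EDTA, were preincubated with inhibitor 5 min at 37 °C. Reaction was started with NADPH generating system and run 30 min at 37 °C. Quenched with one volume methanol containing 200 nM CUDA surrogate. LC/MS/MS; % remaining; triplicate average.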
(Liver microsomes are vesicles of endoplasmic reticulum, rich in cytochrome P450 enzymes.)

Series [4] is described as follows: Metabolic stability in human liver microsomes assessed as compound remaining at 1 uM after 30 mins by LC/MS/MS analysis in absence of NADPH. The following applies: read-out: Stability. It is filed as ADME. The essentials:
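Inhibitor added to human liver microsomes (1 mg/mL final) in 0.1 M potassium phosphate, pH 7.4, with 3 mM MgCl2 and 1 mM EDTA. After 5 min at 37 °C, buffer was added in place of NADPH generating system, then 30 min at 37 °C. Stopped with one volume methanol containing 200 nM CUDA surrogate. LC/MS/MS; % remaining; triplicate average.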

The target in series [5] is T2, Bifunctional epoxide hydrolase 2 (Homo sapiens) (UniProt P34913).
T2 sequence (whole entry): T1 sequence (P34913 whole entry)

For series [6], the target named is T1, Bifunctional epoxide hydrolase 2. The experiment in a line: Displacement of ACPU from recombinant human soluble epoxide hydrolase after 1.5 hrs by FRET assay. An outline of the steps: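 Human sEH was preincubated with an equimolar amount of the fluorescent reporter ACPU for 2 h at rt. The complex (20 nM) was used in 100 mM sodium phosphate with 0.1% gelatin, pH 7.4, on gelatin-precoated plates. Inhibitor was added as 12 two-fold dilutions, with DMSO as control, and incubated 1.5 h. Fluorescence (ex 280/em 450 nm) was normalised to baseline and fitted to a three-state equilibrium model to give Ki.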

The target is the same in series [7]. Nature of the series: Inhibition of recombinant human soluble epoxide hydrolase using CMNPC as substrate preincubated for 5 mins followed by substrate addition measured at 5 mins post substrate addition by fluorescence assay in presence of 1 mg/mL BSA.

Consider `O=C(NCC1CCN(C(=O)NCC23CC4CC(CC(C4)C2)C3)CC1)NCC12CC3CC(CC(C3)C1)C2`, for which, in series [1], the IC50 came out at 39.7 nM.
In the case of `O=C(Nc1ccc(NC(=O)NC23CC4CC(CC(C4)C2)C3)cc1)NC12CC3CC(CC(C3)C1)C2`, the IC50 in series [1] is 19.5 nM.
Compound `O=C(NC1CCCCC1)NC1CCCCC1` [1,3-DICYCLOHEXYLUREA] yielded a solubility at 24 h in series [2] of 5 µM (≈ 1.12 µg/mL). Also, the values for the remaining at 0.5 h, 1 µM in series [3] and in series [4] were 22% and 100%, respectively.
Turning to `O=C(NCCCCCCCCNC(=O)NC12CC3CC(CC(C3)C1)C2)NC12CC3CC(CC(C3)C1)C2`, in series [1], the IC50 was determined as 997 nM.
Turning to `O=C(NCCCCNC(=O)NCC12CC3CC(CC(C3)C1)C2)NCC12CC3CC(CC(C3)C1)C2`, in series [1], the concentration for half-maximal inhibition (IC50) is 26.3 nM.
On to `CC(NC(=O)NCCCCCCCCNC(=O)NC(C)C12CC3CC(CC(C3)C1)C2)C12CC3CC(CC(C3)C1)C2` (configuration not stated), for which the T1/2 in series [5] stood at 11 min. In series [6], the Ki amounted to 3.1 nM. In addition, the solubility at 24 h in series [2] came to 10 µM (≈ 5.55 µg/mL). Moreover, the remaining at 0.5 h, 1 µM was determined as 11% in series [3] and 100% in series [4]. Besides, the half-maximal inhibitory concentration (IC50) in series [1] amounted to 0.5 nM; in series [7] it was 0.8 nM.
Consider `CCC(CNC(=O)NCCCCCCCCNC(=O)NCC(CC)C12CC3CC(CC(C3)C1)C2)C12CC3CC(CC(C3)C1)C2` (configuration not stated), for which the IC50 in series [1] was 1440 nM.
Still for that read-out and setting: the same measure for `CCC(CNC(=O)NCCCCNC(=O)NCC(CC)C12CC3CC(CC(C3)C1)C2)C12CC3CC(CC(C3)C1)C2` (configuration not stated): 2.3 nM; for `CC(NC(=O)Nc1ccc(NC(=O)NC(C)C23CC4CC(CC(C4)C2)C3)cc1)C12CC3CC(CC(C3)C1)C2` (configuration not stated): 161 nM.
In series [2], `O=C(NC12CC3CC(CC(C3)C1)C2)NC12CC3CC(CC(C3)C1)C2` came in with a solubility at 24 h of 5 µM (≈ 1.64 µg/mL). The remaining at 0.5 h, 1 µM worked out at 19% in series [3] and 93% in series [4]. In addition, the results for the half-inhibitory concentration (IC50) in series [1] and in series [7] were 1.2 nM and 1.3 nM, respectively.
In the case of `O=C(NCC12CC3CC(CC(C3)C1)C2)Nc1ccc(NC(=O)NCC23CC4CC(CC(C4)C2)C3)cc1`, the IC50 in series [1] was found to be 780 nM.
Take `O=C(NCCCCCCNC(=O)NCC12CC3CC(CC(C3)C1)C2)NCC12CC3CC(CC(C3)C1)C2`: in series [5], the T1/2 was found to be 10 min. In addition, the inhibition constant Ki in series [6] came to 3.4 nM. This compound displayed a solubility at 24 h in series [2] of 50 µM (≈ 24.9 µg/mL). Further, the remaining at 0.5 h, 1 µM in series [3] was found to be 3%; in series [4], 102%. Further, the concentration for half-maximal inhibition (IC50) in series [7] was found to be 0.7 nM.
In the case of `O=C(NCCCCNC(=O)NC12CC3CC(CC(C3)C1)C2)NC12CC3CC(CC(C3)C1)C2`, the IC50 in series [1] worked out at 7.2 nM.
Still for that read-out and setting: with `O=C(NCCCCCCCCNC(=O)NCC12CC3CC(CC(C3)C1)C2)NCC12CC3CC(CC(C3)C1)C2` the figure was 7.3 nM.
As to `O=C(NCCCCCCCCNC(=O)NC1C2CC3CC(C2)CC1C3)NC1C2CC3CC(C2)CC1C3` (configuration not stated), in series [5], the T1/2 was found to be 2.5 min. Further, the Ki in series [6] is 2.4 nM. In series [2], the solubility at 24 h turned out to be 5 µM (≈ 2.49 µg/mL). Further, the remaining at 0.5 h, 1 µM in series [3] was 36%; in series [4] it was 100%. Further, the IC50 in series [1] is 2.6 nM; in series [7], 4.1 nM.
For the compound `O=C(NCCCCNC(=O)NC1C2CC3CC(C2)CC1C3)NC1C2CC3CC(C2)CC1C3` (configuration not stated), the half-inhibitory concentration (IC50) in series [1] turned out to be 10.4 nM.
Consider `CC(NC(=O)NCCCCNC(=O)NC(C)C12CC3CC(CC(C3)C1)C2)C12CC3CC(CC(C3)C1)C2` (configuration not stated), for which the T1/2 in series [5] is 8 min. The inhibition constant (Ki) in series [6] was 2.7 nM. Further, the concentration in solution in series [2] (solubility at 24 h) came to 10 µM (≈ 4.99 µg/mL). Moreover, the remaining at 0.5 h, 1 µM is 24% in series [3] and 92% in series [4]. Also, the IC50 came out at 1.2 nM in series [1] and 2.5 nM in series [7].
In the case of `O=C(NCCNC(=O)NCC12CC3CC(CC(C3)C1)C2)NCC12CC3CC(CC(C3)C1)C2`, in series [1], the IC50 was 179 nM.
